Experimental findings from ChEMBL document CHEMBL5620421, “2,6-Disubstituted 7-(naphthalen-2-ylmethyl)-7H-purines as a new class of potent antitubercular agents inhibiting DprE1” (Eur J Med Chem, 2023) are described below.

SMILES strings stand for the structures. In brackets after ≈: the same amount, converted by molar mass. Activity calls are given as the source filed them. No cut-off for these calls is given here.

The test system of data set [1] is Pseudomonas aeruginosa. The data set is described as follows: Antibacterial activity against multidrug-resistant Pseudomonas aeruginosa A1245 assessed as inhibition of bacterial growth at 125 uM incubated for 24 to 48 hrs by microdilution broth method. The class given is functional, organism-based. To be noted: time 24-48 hrs. On the technique in general: In broth dilution the organism is exposed to a series of concentrations in liquid medium.

Data set [2] has as its system Mycobacterium kansasii. The data set is described as follows: Antitubercular activity against Mycobacterium kansasii CNCTC My 235/80 assessed as inhibition of bacterial growth measured after 21 days of incubation by Sulas semisynthetic medium based assay. Format: functional. To be noted: CNCTC My 235/80, 504 h, time 21 day. Summed up: (§1)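 Micromethod in Sula's semisynthetic medium. MIC is the lowest concentration inhibiting >99% of the mycobacterial population. Isoniazid was the standard.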

The test system of data set [3] is Mycobacterium tuberculosis. The data set is described as follows: Antimycobacterial activity against XDR clinical isolate Mycobacterium tuberculosis PRAHA 131 assessed as inhibition of mycobacterial growth measured after 14 to 21 days of incubation by Sulas semisynthetic medium based assay. Format: functional. To be noted: time 14-21 day. Summed up:
(§2)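 Clinical MDR/XDR M. tuberculosis isolates were tested by the Sula's semisynthetic medium micromethod. Compounds in DMSO at 1000 to 0.5 μmol/L, in twofold-type steps. Incubation at 37 °C, read at 14 and 21 days. MIC99 is the lowest concentration inhibiting >99% of growth. Drug resistance or susceptibility of each isolate is to amikacin, clofazimine, gentamicin, ofloxacin, streptomycin and the others listed.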

For data set [4], the system named is Enterococcus faecium. The data set is described as follows: Antibacterial activity against vancomycin-resistant Enterococcus faecium assessed as inhibition of bacterial growth incubated for 24 to 48 hrs by microdilution broth method. Format: functional, organism-based. To be noted: time 24-48 hrs. Summed up:
(§3)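 Clinical isolates, stored at −70 °C, were passaged twice on Mueller-Hinton agar. Broth microdilution in Mueller-Hinton broth, pH 7.4, with twofold serial dilutions. DMSO was at most 1% final. Inoculum 1.5 × 10⁸ CFU/mL suspension. MIC is 95% growth inhibition, read after 24 and 48 h at 36 °C.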

Data set [5] deals with Klebsiella pneumoniae. Description: Antibacterial activity against ESBL negative Klebsiella pneumoniae C1950 assessed as inhibition of bacterial growth at 125 uM incubated for 24 to 48 hrs by microdilution broth method. The class given is functional, organism-based. To be noted: time 24-48 hrs.
Data set [6] relates to HepG2. Description: Cytotoxicity against human HepG2 cells assessed as cell viability at 50 uM incubated for 72 hrs by MTT spectrophotometric analysis relative to control. To be noted: read-out: Activity. Format: functional. The gist of the method:
(§4)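 HepG2 or rat H9c2 cells in DMEM with FBS, seeded at 10,000 cells/well. Treated 24 h later for 72 h, with 0.1% DMSO vehicle and 1% Triton X-100 as controls. MTT added (3 mg/mL solution) for 2 h at 37 °C, then cells lysed in isopropanol/0.1 M HCl/5% Triton X-100. Read at 570 nm minus 690 nm. Viability expressed as % of vehicle; IC50 derived where reached. At least four independent experiments.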

In the next data set the test system is Escherichia coli. Description: Antibacterial activity against Escherichia coli A1235 assessed as inhibition of bacterial growth incubated for 24 to 48 hrs by microdilution broth method. The class given is functional, organism-based. To be noted: time 24-48 hrs. Summed up:
(§5)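 Clinical isolates kept at –70 °C and subcultured twice on Mueller-Hinton agar, using the second subculture. Broth microdilution in Mueller-Hinton broth at pH 7.4 with two-fold serial compound dilutions and DMSO ≤1% final. Inoculum was 10 μL of a 1.5 × 10⁸ CFU/mL suspension. Incubated at 36 °C ± 1 °C and read at 24 h and 48 h. MIC taken as 95% growth inhibition.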

Data set [7] concerns Mycobacterium tuberculosis. Description: Antimycobacterial activity against XDR clinical isolate Mycobacterium tuberculosis 9449/2007 assessed as inhibition of mycobacterial growth measured after 14 to 21 days of incubation by Sulas semisynthetic medium based assay. Format: functional. To be noted: time 14-21 day. The gist of the method: as §2
Another data set relates to Staphylococcus aureus. Description: Antibacterial activity against methicilin-resistant Staphylococcus aureus C1923 assessed as inhibition of bacterial growth at 125 uM incubated for 24 to 48 hrs by microdilution broth method. The class given is functional, organism-based. To be noted: time 24-48 hrs.
Data set [8] deals with Mycobacterium kansasii. Description: Antitubercular activity against Mycobacterium kansasii CNCTC My 235/80 assessed as inhibition of bacterial growth measured after 7 days of incubation by Sulas semisynthetic medium based assay. Format: functional. To be noted: CNCTC My 235/80, 168 h, time 7 day. Summed up:
as §1

The nature of data set [9]: Half life in human liver microsomes at 3 uM incubated for 5 to 45 min in presence of NADPH by LC-MS analysis. Format: ADME, Microsome. To be noted: time 5-45 min. Background: Liver microsomes are a subcellular fraction often used to study metabolism.
Data set [10] concerns Klebsiella pneumoniae. Description: Antibacterial activity against ESBL positive Klebsiella pneumoniae C1914 assessed as inhibition of bacterial growth incubated for 24 to 48 hrs by microdilution broth method. The class given is functional, organism-based. To be noted: time 24-48 hrs. The gist of the method:
as §5

Data set [11] is described as follows: Stability in human plasma assessed as compound remaining at 1 uM incubated for 15 to 120 mins by LC-MS analysis. To be noted: time 15-120 min, read-out: Stability. The class given is ADME, cell-free. The gist of the method:
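Stopped with acetonitrile containing internal standard and centrifuged at 12,000 rpm for 5 min at 4 °C. Supernatant analysed by LC-MS in positive mode. % remaining taken from compound/IS peak-area ratios at 120 versus 0 min.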

In data set [12] the test system is Pseudomonas aeruginosa. Description: Antibacterial activity against multidrug-resistant Pseudomonas aeruginosa A1245 assessed as inhibition of bacterial growth incubated for 24 to 48 hrs by microdilution broth method. To be noted: time 24-48 hrs. Format: functional, organism-based. Summed up: as §3
The test system of data set [13] is Klebsiella pneumoniae. Description: Antibacterial activity against ESBL positive Klebsiella pneumoniae C1914 assessed as inhibition of bacterial growth at 125 uM incubated for 24 to 48 hrs by microdilution broth method. To be noted: time 24-48 hrs. Format: functional, organism-based.
In data set [14] the test system is HepG2. The data set is described as follows: Cytotoxicity against human HepG2 cells assessed as cell viability incubated for 72 hrs by MTT spectrophotometric analysis. The class given is functional, cell-based. To be noted: HepG2, 72 h. Summed up: as §4
Data set [15] is described as follows: Selectivity index, ratio of IC50 for cytotoxicity against human HepG2 cells by MTT assay to MIC99 for antitubercular activity against Mycobacterium tuberculosis CNCTC My 331/88 (H37Rv) assessed as inhibition of bacterial growth measured after 14 days of incubation. Format: functional. To be noted: time 14 day. Summed up:
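HepG2 cells, 15 × 10³/well, were attached overnight and exposed 24 h to serial dilutions (DMSO ≤1%). Read by MTT at 0.5 mg/mL for 1 h and 570 nm. IC50 from 4-parameter regression, three independent experiments in triplicate. SI is HepG2 IC50 divided by H37Rv MIC99.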

Another data set has as its system H9c2. Description: Cytotoxicity against rat H9c2 cells assessed as cell viability incubated for 72 hrs by MTT spectrophotometric analysis. The class given is functional, cell-based. To be noted: H9c2, 72 h. The gist of the method: as §4
Data set [16] relates to Staphylococcus epidermidis. Description: Antibacterial activity against Staphylococcus epidermidis C1936 assessed as inhibition of bacterial growth at 125 uM incubated for 24 to 48 hrs by microdilution broth method. Format: functional, organism-based. To be noted: time 24-48 hrs.
The subject of data set [17] is Enterococcus faecium. Description: Antibacterial activity against vancomycin-resistant Enterococcus faecium assessed as inhibition of bacterial growth at 125 uM incubated for 24 to 48 hrs by microdilution broth method. Format: functional, organism-based. To be noted: time 24-48 hrs.

One may read the MIC99 as an inhibitory concentration at the 99% level, which refers to growth in some studies and to a panel of isolates in others. For orientation: half-life means how long it takes for the measured level to halve. Usually IC50 stands for the concentration needed to halve the response being measured. For `CCNc1nc(N2CCOCC2)nc2ncn(Cc3ccc4ccccc4c3)c12`, the outcome with Pseudomonas aeruginosa [1], with Enterococcus faecium [4], with Klebsiella pneumoniae [5], with Escherichia coli, in the data set with Staphylococcus aureus and in the data set with Klebsiella pneumoniae [10] was inactive. For the same compound, the outcome (in the data set on Pseudomonas aeruginosa [12]; in the data set with Klebsiella pneumoniae [13]; in data set [16]; with Enterococcus faecium [17]) was inactive. In addition, the MIC99 with Mycobacterium kansasii [2] is 8 µM (≈ 3.11 µg/mL); in data set [3], 4 µM (≈ 1.55 µg/mL); in data set [7], 4 µM (≈ 1.55 µg/mL); with Mycobacterium kansasii [8], 4 µM (≈ 1.55 µg/mL). Further, the viability at 50 µM with HepG2 [6] was determined as 66.9%. For the same compound, the half-life at 3 µM in [9] is 51.3 min. Also, the remaining at 1 µM in data set [11] is 95.5%. For the same compound, the IC50 with HepG2 [14] and in the data set with H9c2 was above 50 µM each time. Also, the “Selectivity Index” value in [15] is recorded as 63.88.

As for `CCOc1nc(N2CCOCC2)nc2ncn(Cc3ccc4ccccc4c3)c12`, the outcome in the data set on Pseudomonas aeruginosa [1], in the data set on Enterococcus faecium [4], in the data set on Klebsiella pneumoniae [5], with Escherichia coli, in the data set on Staphylococcus aureus and with Klebsiella pneumoniae [10] was inactive. Moreover, the result (in the data set on Pseudomonas aeruginosa [12]; in the data set on Klebsiella pneumoniae [13]; in data set [16]; with Enterococcus faecium [17]) was inactive. For the same compound, the MIC99 was found to be 16 µM (≈ 6.23 µg/mL) in the data set with Mycobacterium kansasii [2], 4 µM (≈ 1.56 µg/mL) in data set [3], 4 µM (≈ 1.56 µg/mL) in data set [7] and 8 µM (≈ 3.12 µg/mL) in the data set with Mycobacterium kansasii [8]. Besides, in the data set with HepG2 [6], the viability at 50 µM turned out to be 23.5%. In addition, in data set [9], the half-life at 3 µM was 56.8 min. In data set [11], the remaining at 1 µM came out at 99.6%. Besides, the values for the concentration for half-maximal inhibition (IC50) in the data set with HepG2 [14] and with H9c2 were 33.1 µM and above 50 µM, respectively. The “Selectivity Index” value in data set [15] turned out to be 43.45.
